Data published in ChEMBL document CHEMBL1629638, “Pyrosequencing using the single-nucleotide polymorphism protocol for rapid determination of TEM- and SHV-type extended-spectrum beta-lactamases in clinical isolates and identification of the novel beta-lactamase genes blaSHV-48, blaSHV-105, and blaTEM-155” (2009).
Converted amounts (≈) assume the structure as drawn.

What was measured:
Type in all cases: functional
Escherichia coli [1] = test: Antimicrobial activity against Escherichia coli ATCC 25922 by microdilution method
In short: (§1)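 Broth microdilution MIC. Plates with serial dilutions of each β-lactam inoculated to 10^5 CFU/ml, incubated 18 to 22 h at 35°C in ambient air. MIC = lowest concentration completely inhibiting growth by unaided eye. Strains carrying the novel β-lactamases are recombinants, with the genes shotgun cloned into pCLL2300.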

Escherichia coli [2] = test: Antimicrobial activity against Escherichia coli DH5[alpha] isolate GC 7668 expressing bla SHV-48 gene by microdilution method; in short: as §1
Escherichia coli [3] = test: Antimicrobial activity against Escherichia coli DH5[alpha] isolate GC 8128 expressing bla SHV-105 gene by microdilution method
In short: (§2)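 Recombinant strains carrying the cloned β-lactamase gene (shotgun cloned into pCLL2300, confirmed by standard sequencing) tested by broth microdilution. Serial antibiotic dilutions were inoculated to 10^5 CFU/ml and incubated 18 to 22 h at 35°C in ambient air. MIC was the lowest concentration completely inhibiting growth by unaided eye.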

Escherichia coli [4] = test: Antimicrobial activity against Escherichia coli DH5[alpha] by microdilution method; in short: as §1
Escherichia coli [5] = test: Antimicrobial activity against Escherichia coli DH5[alpha] isolate GC 8133 expressing bla […] gene by microdilution method; in short: as §2
Escherichia coli [6] = test: Antimicrobial activity against Escherichia coli DH5[alpha] isolate GC 8130 expressing bla SHV-1 gene by microdilution method; in short: as §1
Escherichia coli [7] = test: Antimicrobial activity against Escherichia coli DH5[alpha] isolate GC 8128 expressing bla SHV-105 gene by microdilution method in presence of clavulanic acid
In short: (§3)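 Broth microdilution MIC. Plates of serial antibiotic dilutions inoculated to 10^5 CFU/ml and incubated 18 to 22 h at 35°C in ambient air. MIC is the lowest concentration giving complete growth inhibition by unaided eye. The recombinant strains carry shotgun-cloned bla genes in pCLL2300.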

Escherichia coli [8] = test: Antimicrobial activity against Escherichia coli DH5[alpha] isolate GC 8130 expressing bla SHV-1 gene by microdilution method in presence of clavulanic acid; in short: as §3
Escherichia coli [9] = test: Antimicrobial activity against Escherichia coli DH5[alpha] isolate GC 7668 expressing bla SHV-48 gene by microdilution method in presence of clavulanic acid; in short: as §3
Escherichia coli [10] = test: Antimicrobial activity against Escherichia coli DH5[alpha] by microdilution method in presence of clavulanic acid; in short: as §3
Escherichia coli [11] = test: Antimicrobial activity against Escherichia coli DH5[alpha] isolate GC 8133 expressing bla […] gene by microdilution method in presence of clavulanic acid; in short: as §3
Escherichia coli [12] = test: Antimicrobial activity against Escherichia coli ATCC 25922 by microdilution method in presence of clavulanic acid; in short: as §3
Escherichia coli [13] = test: Antimicrobial activity against Escherichia coli DH5[alpha] isolate GC 8133 expressing bla […] gene by microdilution method in presence of Tazobactam; in short: as §3
Escherichia coli [14] = test: Antimicrobial activity against Escherichia coli DH5[alpha] isolate GC 7668 expressing bla SHV-48 gene by microdilution method in presence of Tazobactam; in short: as §3
Escherichia coli [15] = test: Antimicrobial activity against Escherichia coli DH5[alpha] by microdilution method in presence of Tazobactam; in short: as §3
Escherichia coli [16] = test: Antimicrobial activity against Escherichia coli DH5[alpha] isolate GC 8128 expressing bla SHV-105 gene by microdilution method in presence of Tazobactam; in short: as §3
Escherichia coli [17] = test: Antimicrobial activity against Escherichia coli DH5[alpha] isolate GC 8130 expressing bla SHV-1 gene by microdilution method in presence of Tazobactam; in short: as §3
Escherichia coli [18] = test: Antimicrobial activity against Escherichia coli ATCC 25922 by microdilution method in presence of Tazobactam; in short: as §3
Escherichia coli [19] = test: Antimicrobial activity against Escherichia coli DH5[alpha] isolate GC 8128 expressing bla SHV-105 gene by Etest method in presence of clavulanic acid
In short: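 The blaSHV-105 gene was shotgun-cloned into vector pCLL2300, and the insert was confirmed by standard sequencing. The recombinant E. coli strain carrying it was tested against a β-lactam panel in Etest format.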

Escherichia coli [20] = test: Antimicrobial activity against Escherichia coli DH5[alpha] isolate GC 8130 expressing bla SHV-1 gene by Etest method in presence of clavulanic acid
Escherichia coli [21] = test: Antimicrobial activity against Escherichia coli DH5[alpha] isolate GC 8130 expressing bla SHV-1 gene by Etest method
Escherichia coli [22] = test: Antimicrobial activity against Escherichia coli DH5[alpha] by Etest method in presence of clavulanic acid
Escherichia coli [23] = test: Antimicrobial activity against Escherichia coli DH5[alpha] isolate GC 8133 expressing bla […] gene by Etest method in presence of clavulanic acid
Escherichia coli [24] = test: Antimicrobial activity against Escherichia coli ATCC 25922 by Etest method
Escherichia coli [25] = test: Antimicrobial activity against Escherichia coli ATCC 25922 by Etest method in presence of clavulanic acid
Escherichia coli [26] = test: Antimicrobial activity against Escherichia coli DH5[alpha] isolate GC 8133 expressing bla […] gene by Etest method
Escherichia coli [27] = test: Antimicrobial activity against Escherichia coli DH5[alpha] by Etest method
Escherichia coli [28] = test: Antimicrobial activity against Escherichia coli DH5[alpha] isolate GC 7668 expressing bla SHV-48 gene by Etest method in presence of clavulanic acid
Escherichia coli [29] = test: Antimicrobial activity against Escherichia coli DH5[alpha] isolate GC 7668 expressing bla SHV-48 gene by Etest method
Escherichia coli [30] = test: Antimicrobial activity against Escherichia coli DH5[alpha] isolate GC 8128 expressing bla SHV-105 gene by Etest method

CO/N=C(\C(=O)N[C@@H]1C(=O)N2C(C(=O)[O-])=C(C[N+]3(C)CCCC3)CS[C@H]12)c1csc(N)n1 [CEFEPIME]
MIC (Escherichia coli [1]): ≤ 0.125 µg/mL
MIC (Escherichia coli [2]): 0.5 µg/mL (≈ 1.04 µM)
MIC (Escherichia coli [3]): 16 µg/mL (≈ 33.3 µM)
MIC (Escherichia coli [4]): ≤ 0.125 µg/mL
MIC (Escherichia coli [5]): 128 µg/mL (≈ 266 µM)

CO/N=C(\C(=O)N[C@@H]1C(=O)N2C(C(=O)O)=C(COC(N)=O)CS[C@H]12)c1ccco1 [CEFUROXIME]
MIC (Escherichia coli [1]): ≤ 0.125 µg/mL
MIC (Escherichia coli [2]): ≤ 0.125 µg/mL
MIC (Escherichia coli [3]): 128 µg/mL (≈ 302 µM)
MIC (Escherichia coli [4]): ≤ 0.125 µg/mL
MIC (Escherichia coli [6]): 0.25 µg/mL (≈ 0.589 µM)
MIC (Escherichia coli [5]): 64 µg/mL (≈ 151 µM)

CO[C@@]1(NC(=O)Cc2cccs2)C(=O)N2C(C(=O)O)=C(COC(N)=O)CS[C@@H]21 [CEFOXITIN]
MIC (Escherichia coli [1]): 4 µg/mL (≈ 9.36 µM)
MIC (Escherichia coli [2]): 4 µg/mL (≈ 9.36 µM)
MIC (Escherichia coli [3]): 8 µg/mL (≈ 18.7 µM)
MIC (Escherichia coli [4]): 8 µg/mL (≈ 18.7 µM)
MIC (Escherichia coli [6]): 16 µg/mL (≈ 37.4 µM)
MIC (Escherichia coli [5]): 8 µg/mL (≈ 18.7 µM)

C[C@@H](O)[C@H]1C(=O)N2C(C(=O)O)=C(SCCNC=N)C[C@H]12 [IMIPENEM ANHYDROUS]
MIC (Escherichia coli [1]): ≤ 0.125 µg/mL
MIC (Escherichia coli [2]): 0.25 µg/mL (≈ 0.835 µM)
MIC (Escherichia coli [4]): 0.25 µg/mL (≈ 0.835 µM)
MIC (Escherichia coli [5]): 0.25 µg/mL (≈ 0.835 µM)

CC1(C)S[C@@H]2[C@H](NC(=O)[C@H](N)c3ccc(O)cc3)C(=O)N2[C@H]1C(=O)O [AMOXICILLIN]
MIC (Escherichia coli [7]): 16 µg/mL
MIC (Escherichia coli [8]): 16 µg/mL
MIC (Escherichia coli [9]): 32 µg/mL
MIC (Escherichia coli [10]): 8 µg/mL
MIC (Escherichia coli [11]): 32 µg/mL
MIC (Escherichia coli [12]): 8 µg/mL

CCN1CCN(C(=O)N[C@@H](C(=O)N[C@@H]2C(=O)N3[C@@H]2SC(C)(C)[C@@H]3C(=O)O)c2ccccc2)C(=O)C1=O [PIPERACILLIN]
MIC (Escherichia coli [13]): 2 µg/mL
MIC (Escherichia coli [1]): 2 µg/mL (≈ 3.86 µM)
MIC (Escherichia coli [2]): > 128 µg/mL
MIC (Escherichia coli [3]): > 128 µg/mL
MIC (Escherichia coli [14]): > 128 µg/mL
MIC (Escherichia coli [4]): 0.5 µg/mL (≈ 0.966 µM)
MIC (Escherichia coli [15]): 0.5 µg/mL
MIC (Escherichia coli [16]): 1 µg/mL
MIC (Escherichia coli [17]): 1 µg/mL
MIC (Escherichia coli [6]): 64 µg/mL (≈ 124 µM)
MIC (Escherichia coli [5]): > 128 µg/mL
MIC (Escherichia coli [18]): 2 µg/mL

CC1(C)S[C@@H]2[C@H](NC(=O)[C@H](N)c3ccccc3)C(=O)N2[C@H]1C(=O)O [AMPICILLIN]
MIC (Escherichia coli [1]): 4 µg/mL (≈ 11.4 µM)
MIC (Escherichia coli [2]): > 128 µg/mL
MIC (Escherichia coli [3]): > 128 µg/mL
MIC (Escherichia coli [4]): 8 µg/mL (≈ 22.9 µM)
MIC (Escherichia coli [6]): > 128 µg/mL
MIC (Escherichia coli [5]): > 128 µg/mL

CO/N=C(\C(=O)N[C@@H]1C(=O)N2C(C(=O)O)=C(COC(C)=O)CS[C@H]12)c1csc(N)n1 [CEFOTAXIME]
MIC (Escherichia coli [19]): 0.032 µg/mL
MIC (Escherichia coli [20]): 0.023 µg/mL
MIC (Escherichia coli [1]): ≤ 0.125 µg/mL
MIC (Escherichia coli [21]): < 0.25 µg/mL
MIC (Escherichia coli [2]): ≤ 0.125 µg/mL
MIC (Escherichia coli [22]): 0.023 µg/mL
MIC (Escherichia coli [3]): 128 µg/mL (≈ 281 µM)
MIC (Escherichia coli [4]): ≤ 0.125 µg/mL
MIC (Escherichia coli [23]): 0.023 µg/mL
MIC (Escherichia coli [6]): ≤ 0.125 µg/mL
MIC (Escherichia coli [24]): < 0.25 µg/mL
MIC (Escherichia coli [25]): 0.047 µg/mL
MIC (Escherichia coli [26]): 2 µg/mL (≈ 4.39 µM)
MIC (Escherichia coli [27]): < 0.25 µg/mL
MIC (Escherichia coli [28]): 0.023 µg/mL
MIC (Escherichia coli [5]): 32 µg/mL (≈ 70.3 µM)
MIC (Escherichia coli [29]): < 0.25 µg/mL
MIC (Escherichia coli [30]): > 16 µg/mL

CC(C)(O/N=C(\C(=O)N[C@@H]1C(=O)N2C(C(=O)[O-])=C(C[n+]3ccccc3)CS[C@H]12)c1csc(N)n1)C(=O)O [CEFTAZIDIME]
MIC (Escherichia coli [19]): 0.25 µg/mL
MIC (Escherichia coli [20]): 0.125 µg/mL
MIC (Escherichia coli [1]): 0.25 µg/mL (≈ 0.457 µM)
MIC (Escherichia coli [21]): < 0.5 µg/mL
MIC (Escherichia coli [2]): 1 µg/mL (≈ 1.83 µM)
MIC (Escherichia coli [22]): 0.094 µg/mL
MIC (Escherichia coli [3]): > 128 µg/mL
MIC (Escherichia coli [4]): 0.25 µg/mL (≈ 0.457 µM)
MIC (Escherichia coli [23]): 0.5 µg/mL
MIC (Escherichia coli [6]): 0.5 µg/mL (≈ 0.915 µM)
MIC (Escherichia coli [24]): < 0.5 µg/mL
MIC (Escherichia coli [25]): 0.125 µg/mL
MIC (Escherichia coli [26]): > 32 µg/mL
MIC (Escherichia coli [27]): < 0.5 µg/mL
MIC (Escherichia coli [28]): 0.125 µg/mL
MIC (Escherichia coli [5]): > 128 µg/mL
MIC (Escherichia coli [29]): < 0.5 µg/mL
MIC (Escherichia coli [30]): > 32 µg/mL

C[C@H]1[C@H](NC(=O)/C(=N\OC(C)(C)C(=O)O)c2csc(N)n2)C(=O)N1S(=O)(=O)O [AZTREONAM]
MIC (Escherichia coli [1]): 0.25 µg/mL (≈ 0.574 µM)
MIC (Escherichia coli [2]): 0.5 µg/mL (≈ 1.15 µM)
MIC (Escherichia coli [3]): > 128 µg/mL
MIC (Escherichia coli [4]): ≤ 0.125 µg/mL
MIC (Escherichia coli [6]): 0.25 µg/mL (≈ 0.574 µM)
MIC (Escherichia coli [5]): > 128 µg/mL
